In ChEMBL document CHEMBL1148973, “Bioactive friedolanostanes and 11(10-->8)-abeolanostanes from the bark of Garcinia speciosa” (2004) one finds GI50 and Activity data, which are given here for ten molecules.

What all share (format): functional
One assay relates to SF-268. Nature of the assay: Cytotoxicity against human SF268 cells after 48 hrs by SRB assay. The settings on record: SF-268, 48 h. In outline: (§1)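 SRB growth-inhibition assay following the NCI screen protocol. Cells were kept adherent in RPMI-1640 with 5% heat-inactivated FBS and 2 mM glutamine at 37 °C under 5% CO2. Plating density was 1.5 × 10^5 cells/mL for MCF-7 and SF-268 and 7.5 × 10^4 cells/mL for NCI-H-460. Cells attached overnight, then received five concentrations (top 100 µM) for 48 h. Cells were fixed in situ, stained with SRB and the bound dye solubilised. GI50 was taken from dose-response curves. Doxorubicin served as positive control.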
Background: Sulforhodamine B stains cellular protein and so reports cell mass.

The test system of assay [1] is MCF7. Nature of the assay: Cytotoxicity against human MCF7 cells after 48 hrs by SRB assay. The settings on record: MCF7, 48 h. In outline: as §1
A further assay relates to NCI-H460. Description: Cytotoxicity against human NCI-H460 cells after 48 hrs by SRB assay. The settings on record: NCI-H460, 48 h. In short, it runs like this: as §1
Assay [2] has as its system MCF7. Description: Induction of apoptosis in human MCF7 cells assessed as fragmentation of genomic DNA at 15.5 uM after 48 hrs by TUNEL assay. In short, it runs like this:
(§2)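 MCF-7 cells were seeded at 1.5 × 10^5 cells/mL, grown 24 h at 37°, then exposed continuously for 48 h. Adherent and floating cells were harvested by trypsinisation, cytospun onto slides and fixed in 4% paraformaldehyde for 1 h at room temperature. DNA fragmentation was detected by fluorescein TUNEL with DAPI counterstain under fluorescence microscopy. Apoptotic percentage came from ≥400 cells over ≥5 random fields. Controls were untreated cells and 40 nM doxorubicin.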

Assay [3] relates to MCF7. Nature of the assay: Induction of apoptosis in human MCF7 cells assessed as fragmentation of genomic DNA at 15.3 uM after 48 hrs by TUNEL assay. In short, it runs like this: as §2
Assay [4] concerns MCF7. Description: Induction of apoptosis in human MCF7 cells assessed as fragmentation of genomic DNA at 19.2 uM after 48 hrs by TUNEL assay. In outline:
as §2

Assay [5] deals with MCF7. Nature of the assay: Induction of apoptosis in human MCF7 cells assessed as fragmentation of genomic DNA at 19.4 uM after 48 hrs by TUNEL assay. In outline:
as §2

Assay [6] relates to MCF7. Nature of the assay: Induction of apoptosis in human MCF7 cells assessed as fragmentation of genomic DNA at 22.3 uM after 48 hrs by TUNEL assay. In outline: as §2
Assay [7] deals with MCF7. Description: Induction of apoptosis in human MCF7 cells assessed as fragmentation of genomic DNA at 26 uM after 48 hrs by TUNEL assay. In short, it runs like this: as §2
Assay [8] concerns MCF7. Nature of the assay: Induction of apoptosis in human MCF7 cells assessed as fragmentation of genomic DNA at 0.043 uM after 48 hrs by TUNEL assay.

In general, GI50 refers to the concentration giving 50% growth inhibition. A higher GI50 goes with lower sensitivity of the cells. Take `CC(=O)O[C@H]1CC[C@]2(C)C3=CC[C@]4(C)C([C@H](C)CC(=O)C[C@H](C)C(=O)O)=CC[C@@]4(C)[C@@H]3CC[C@H]2C1(C)C`: the GI50 with SF-268 is 30.6 µM; in the assay with MCF7 [1] it was 15.5 µM; in the assay on NCI-H460 it was 22.1 µM. Further, the Activity in the assay with MCF7 [2] is recorded as 5.33%.

As for `COC(=O)/C(C)=C/[C@H]1C[C@@H](C)[C@]2(C)[C@@H](C=C3C4=C(CC[C@]32C)[C@@]2(C)CC[C@@H](OC(C)=O)C(C)(C)[C@@H]2CC4)O1`, the Activity in the assay on MCF7 [3] was 23.54%. Also, the GI50 was determined as 28.6 µM in the assay with SF-268, 15.3 µM with MCF7 [1] and 34.4 µM in the assay with NCI-H460.

Consider `C/C(=C\C=C/[C@@H](C)[C@@]1(C)C[C@H]2O[C@]23[C@]1(C)CCC(=O)[C@@]31CC[C@H]2C(C)(C)[C@@H](O)CC[C@@]21C)C(=O)O`, for which the GI50 stood at 95.7 µM in the assay on SF-268, 69.6 µM with MCF7 [1] and 70.3 µM with NCI-H460.

With `COC(=O)[C@@H](C)CC(=O)C[C@@H](C)C1=CC[C@@]2(C)[C@@H]3CC[C@H]4C(C)(C)[C@@H](O)CC[C@]4(C)C3=CC[C@]12C`, the GI50 with SF-268, in the assay on MCF7 [1] and in the assay with NCI-H460 was greater than 100 µM each time.

As for `COC(=O)/C(C)=C/[C@H]1C[C@@H](C)[C@]2(C)[C@@H](C=C3C4=C(CC[C@]32C)[C@@]2(C)CC[C@@H](O)C(C)(C)[C@@H]2CC4)O1`, in the assay with MCF7 [4], the Activity is 2.97%. Also, the GI50 with SF-268 worked out at 29.7 µM; in the assay on MCF7 [1], 19.2 µM; in the assay on NCI-H460, 30.4 µM.

On to `C[C@H](CC(=O)C[C@H](C)C(=O)O)C1=CC[C@@]2(C)[C@@H]3CC[C@H]4C(C)(C)[C@H](O)CC[C@]4(C)C3=CC[C@]12C`, for which the GI50 came out at 34.8 µM in the assay with SF-268, 19.4 µM in the assay on MCF7 [1] and 36.9 µM in the assay on NCI-H460. Also, in the assay on MCF7 [5], the Activity came out at 2.34%.

Take `C/C(=C\CC[C@@H](C)[C@@]1(C)C[C@H]2O[C@]23[C@]1(C)CCC(=O)[C@@]31CC[C@H]2C(C)(C)[C@@H](O)CC[C@@]21C)C(=O)O`: the concentration for 50% growth inhibition (GI50) in the assay with SF-268 came to 86.4 µM; in the assay with MCF7 [1], 63.8 µM; in the assay on NCI-H460, 68.6 µM.

For `COC(=O)/C(C)=C/[C@H](O)C[C@@H](C)[C@]1(C)CC=C2C3=C(CC[C@]21C)[C@@]1(C)CC[C@@H](O)C(C)(C)[C@@H]1CC3` [GARCIHOMBRONANES C], the Activity with MCF7 [6] was 17.36%. For the same molecule, the 50% growth inhibitory concentration (GI50) in the assay on SF-268 stood at 38.6 µM; with MCF7 [1], 22.3 µM; with NCI-H460, 37.9 µM.

For `COC(=O)/C(C)=C/[C@H](O)C[C@@H](C)[C@]1(C)CC(=O)C2=C3CC[C@H]4C(C)(C)[C@H](O)CC[C@]4(C)[C@H]3CC[C@]21C`, the concentration for 50% growth inhibition (GI50) with SF-268 is 44.7 µM; with MCF7 [1], 26 µM; in the assay on NCI-H460, 42.7 µM. For the same molecule, in the assay on MCF7 [7], the Activity was found to be 26.36%.

For the molecule `COc1cccc2c1C(=O)c1c(O)c3c(c(O)c1C2=O)C[C@@](O)(C(=O)CO)C[C@@H]3O[C@H]1C[C@H](N)[C@H](O)[C@H](C)O1` [DOXORUBICIN], the GI50 in the assay with SF-268 came to 0.093 µM; with MCF7 [1], 0.043 µM; in the assay on NCI-H460 it was 0.094 µM. In the assay on MCF7 [8], the Activity worked out at 26.02%.
